Shown are actives, neighbours in structure and some others; about 1.7% of the full set was active somewhere.
CSN inh: blocks human CSN-mediated cullin deneddylation. Purified CSN, SCF-Nedd8-OG deneddylation, fluorescence polarization. Q92905. actives 0.38% (n = 360,000). inhibition, % at 12.5 µM. AID 651999;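 active means pattern-corrected inhibition above about 35%, with an unprinted fluorescence ratio check between 0.5 and 1.5, limit read from the data, passing the limit was not always enough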
Target sequence (Q92905 whole entry, looked up, one chain of several): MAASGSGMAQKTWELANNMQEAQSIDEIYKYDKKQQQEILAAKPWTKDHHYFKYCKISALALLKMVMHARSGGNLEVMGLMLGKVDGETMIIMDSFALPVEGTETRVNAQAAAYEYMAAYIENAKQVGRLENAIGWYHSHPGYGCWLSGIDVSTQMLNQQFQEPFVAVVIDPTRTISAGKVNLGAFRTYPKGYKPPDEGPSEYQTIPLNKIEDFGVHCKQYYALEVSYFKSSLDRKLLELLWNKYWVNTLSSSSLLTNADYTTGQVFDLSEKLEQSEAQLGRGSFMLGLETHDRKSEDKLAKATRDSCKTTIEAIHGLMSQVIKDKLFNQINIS
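Schedule: reaction 90 min, room temperature / Assay system: HEK293T-derived human Csn5 enzyme / Input: Csn5 at 0.24 nM final / Measure: inhibition of Csn5 cleavage, % / Control set: substrate-only high control, full reaction low control / Technique: fluorescence polarization of the substrate / Buffer or medium: Tris/NaCl/DTT buffer, pH 7.5 / Reagent: SCFSkp2-Nedd8OG substrate at 10 nM final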
HNF4A DNA FP: change in binding of human HNF4 alpha to DNA; P41235; HNF4a-FITC DNA binding, fluorescence polarization, 1 h; activity change, % at 10 µM; actives 0.3% (n = 360,000); in the data active means activity change above about 30%, passing the limit was not always enough
Tb MetRS inh: Trypanosoma brucei MetRS inhibition | inhibition, % at 11.9 µM | actives 0.4% (n = 360,000) | purified T. brucei MetRS, ATP depletion, Kinase-Glo luminescence | AID 624268;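 active means inhibition above a per-plate cutoff of the control wells' mean inhibition plus 3 SD, cut at about 5.5% in these data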
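Assay system: T. brucei methionyl-tRNA synthetase, purified | Medium: HEPES buffer with MgCl2, KCl, DTT, spermine, BSA, pyrophosphatase | Compound: 11.9 µM single point | Incubation: 15 min enzyme-compound preincubation, 2 h reaction, 10 min detection, 25 °C | Measured by: Kinase-Glo luciferase luminescence reporting remaining unconsumed ATP | Measure: % inhibition normalized to control-well medians | Replication: Singlicate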
IDE inh: inhibitors of human insulin-degrading enzyme in cells | P14735 | HEK cells, FAbetaB cleavage, fluorescence polarization | inhibition, % at 5.59 µM | actives 0.41% (n = 320,000) | AID 434962;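 active means percent inhibition above the average of all tested compounds plus 3 SD, set per screening campaign, cut at about 16% in these data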;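 further: IDE supplied by intact live HEK cells; FP after avidin binding of uncleaved biotin substrate so inhibition keeps polarization high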
TPT1 inh: inhibitors of Candida albicans tRNA 2'-phosphotransferase TPT1; recombinant caTPT1, FP RNA substrate dephosphorylation; inhibition, % at 5 µM; actives 0.81% (n = 300,000);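 active means inhibition above the mean of all tested compounds plus 3 SD, set per screening campaign, cut at about 24% in these data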
IDE cell activ: activators of human insulin-degrading enzyme in cells; AID 493087; activation, % at 5.96 µM; HEK cells, FAbeta-B cleavage, fluorescence polarization; 0% vehicle, 100% cell-free pure enzyme wells; actives 0.073% (n = 340,000);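 active means activation above the mean of all tested compounds plus 3 SD, set per screening campaign, cut at about 17% in these data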
A number is an active result; - = inactive; . = not tested or not shown.

SMILES	CSN inh	HNF4A DNA FP	Tb MetRS inh	IDE inh	TPT1 inh	IDE cell activ
O=[N+]([O-])c1ccc(Cl)c(-c2ccc(/C=N/n3cnnc3)o2)c1	-	-	-	-	-	-
O=[N+]([O-])c1cccc(Cl)c1NCCNc1ncc(C(F)(F)F)cc1Cl	-	-	-	-	-	73
CN1C(=O)/C(=C/c2ccc(O)c([N+](=O)[O-])c2)N(C)C1=S	-	-	-	-	-	-
COc1c(C)cc(Br)cc1C(=O)Nc1ccc(Cc2ccncc2)cc1	-	-	-	-	-	-
CC(O)(c1ccc(F)c(F)c1)c1nc(-c2ccoc2)cs1 (stereo not given)	-	-	-	.	.	.
CNc1ccc(Oc2nc([N+](=O)[O-])nn2C)cc1	-	-	-	-	-	-
CCC1CCCCN1C(=O)COC(=O)c1cc(=O)[nH]c2ccccc12 (stereo not given)	-	-	-	-	.	-
CCCCCCCC/C=C\CCCCCCCC(=O)NCCc1ccc(O)c(O)c1	-	-	-	-	-	17
O=C(Nc1ccc(S(=O)(=O)Nc2ncccn2)cc1)c1cnc(Cl)c(Cl)c1	-	-	-	-	-	-
COc1ccc(CNc2nc3ccccc3n2CCN2CCOCC2)cc1	-	-	-	-	-	18
Cc1ccc(-n2c(=O)c3cc4c(=O)n(-c5ccc(C)c(C)c5)c(=O)c4c(C(=O)c4ccc(C(=O)O)cc4)c3c2=O)cc1C	84	-	-	-	-	-
Fc1cccc(CCN2CCNC[C@@H]2Cc2ccccc2)c1	38	-	-	-	-	-
Cn1c(/C=C/c2ccc([N+](=O)[O-])o2)nc2ccccc2c1=O	-	59	-	-	-	-
COc1ccc(/C=N\NC(=O)/C(=C\Nc2nccc(C)n2)NC(=O)c2ccccc2)cc1	-	-	-	-	-	-
c1cc2c3c(cccc3c1)NC1(CCCCC1)N2	-	44	-	-	-	-
N#CCCn1c(SCC(=O)c2c[nH]c3ccccc23)nc2ccccc21	-	-	5.8	-	-	-
Cn1c(N)c(C(=O)CSc2nnc(-c3c[nH]c4ccccc34)n2C2CC2)c(=O)[nH]c1=O	35	-	-	-	.	-
COc1ccccc1NS(=O)(=O)c1cccc(NC(=O)C2CC2)c1	-	-	-	-	.	21
CCOC(=O)N1CCN(C(=O)c2ccc(SC)cc2OC)CC1	-	-	-	-	-	-
O=C(NCCC1=CCCCC1)C1CCC(CNc2c(N3CCCC3)c(=O)c2=O)CC1 (stereo not given)	-	29	-	-	-	-
C=CCn1c(=O)c(C(=O)Nc2ncccc2C)c(O)c2ccccc21	-	-	-	.	.	.
CC(C)(C)NC(=O)CN(C(=O)CNS(=O)(=O)c1ccc(Cl)cc1)c1ccc2c(c1)OCCO2	-	-	-	-	-	-
Cc1ccc2cc3c(N)c(C(=O)N4CCOCC4)sc3nc2c1	-	-	-	-	-	-
NC1=NC[C@H](Cc2ccccc2)N1CCc1cccc(F)c1	63	-	-	-	-	-
O=C1c2nc3cc(-c4ccco4)[nH]n3c(=O)c2CN1C1CCCCC1	46	-	-	-	-	.
SMILES	CSN inh	HNF4A DNA FP	Tb MetRS inh	IDE inh	TPT1 inh	IDE cell activ
Nc1nc(-c2ccc(Oc3ccccc3)cc2)c(CC(=O)O)s1	42	-	-	.	.	-
CC[C@@]1(O)C(=O)OCc2c1cc1n(c2=O)Cc2cc3c(CN(C)C)c(O)ccc3nc2-1	-	-	-	-	-	24
CN(C)c1ccc(/C=C/C(=O)c2ccc(O)cc2)cc1	-	-	-	.	.	-
Cc1noc(C)c1CSCC(=O)N1CCN(c2ccc(F)cc2)CC1	-	-	-	-	-	-
COC(=O)CCC(=O)OC1(C)C(=O)C=C2C=C(c3ccsc3)OC=C2C1=O (stereo not given)	38	-	-	-	-	-
CCOC(=O)Nc1cc2c(cc1[N+](=O)[O-])-c1ccccc1C2=O	-	38	-	.	.	-
Cc1ccc(S(=O)(=O)OCCC2=CC(=O)CCN2Cc2ccccc2)cc1	-	-	-	-	.	21
CC(=O)Nc1ccc(NC(=S)NC(=O)/C=C/c2ccc(Cl)cc2)cc1	-	-	-	-	-	-
Cc1ccc(NC(=O)CN2C(=O)S/C(=C\c3cccn3C)C2=O)cc1	-	-	-	-	-	-
COc1ccc2c(-c3ccccc3)cc(SCC(=O)NC(N)=O)nc2c1	-	-	-	-	-	26
N#CC(C#N)=C1C=C2C=C(N3CCOCC3)CCC2CC1 (stereo not given)	-	-	-	.	.	58
CCCn1c(N)c(C(=O)CSc2nnc(-c3c[nH]c4ccccc34)n2C2CC2)c(=O)[nH]c1=O	-	-	-	-	.	-
CCCN(C(=O)COc1ccc(C(C)=O)cc1OC)C1CCS(=O)(=O)C1 (stereo not given)	-	-	-	-	.	-
CC(C)(C)OC(=O)C[C@@H]1C/C=C\C[C@@H](CC(=O)N[C@@H](CO)Cc2ccccc2)C(=O)NCCOC1=O	-	-	-	-	.	-
CN(C)c1nc(SCC#N)nc(N2CCOCC2)n1	-	43	-	-	-	-
Nc1ccc(Oc2c(Cl)cccc2Cl)nc1	37	-	-	-	-	-
COc1cccc(C2C(C#N)=C(C)NC3=C2C(=O)CC(C)(C)C3)c1 (stereo not given)	-	-	-	-	-	-
O=C(N/N=C/c1c(O)n(-c2ccccc2Cl)c(=O)c2ccccc12)c1cccnc1	-	-	-	.	.	-
COc1ccc2sc(/C=C/c3ccccc3O)[n+](C)c2c1	-	51	-	.	.	.
O=c1nc(/C=C/c2cc([N+](=O)[O-])ccc2Cl)cc(C(F)(F)F)[nH]1	-	-	-	-	-	-
O=C1N/C(=C/c2ccc(N3CCOCC3)cc2)C(=O)N1Cc1ccc(F)cc1	-	-	-	-	-	-
Cn1c(CN2CCOCC2)nnc1SCC(=O)Nc1ccc([N+](=O)[O-])cc1O	-	-	-	-	-	24
CN(C)/C=C1\C=C2C(=O)c3ccccc3N2C1=O	-	-	-	-	-	46
CC(C(=O)c1ccc(-c2ccccc2)cc1)[n+]1ccccc1 (stereo not given)	-	-	-	-	-	-
Clc1ccc(C2=Nc3cc(Cl)ccc3OC2)cc1	-	68	-	-	-	-
Cc1ccc(-n2c(SCc3nc4ccccc4[nH]3)nnc2-c2ccncc2)cc1	-	-	-	-	-	-
Cc1nc2nc(C)c(NS(=O)(=O)c3ccc4c(c3)CCCC4)c(=O)n2[nH]1	-	-	-	-	-	-
Cc1ccccc1-n1c(SCC(N)=O)nc2sc(-c3ccccc3)cc2c1=O	-	-	-	-	-	-
